Measurements: ChEMBL document CHEMBL4138242, “Synthesis and antibacterial evaluation of novel cationic chalcone derivatives possessing broad spectrum antibacterial activity” (Eur J Med Chem, 2018)
Activity calls are given as the source filed them. No cut-off for these calls is given here.

Tested on: Salmonella enterica
Experiment: Antibacterial activity against Salmonella enterica ATCC 13076 after 16 to 20 hrs by broth microdilution method
Format: functional
Conditions: not given
Summary of the method: (§1)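 Broth microdilution per CLSI. Bacteria grown 4-6 h (about 10⁸ CFU/mL), then diluted to about 10⁶ CFU/mL. Medium: Mueller-Hinton broth, except Luria-Bertani broth for E. coli. Compounds in sterile water, twofold series 256-0.5 µg/mL, mixed 1:1 with inoculum, 37 °C for 16-20 h. MIC is the lowest concentration without visible growth. Duplicate wells; experiment repeated at least twice.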
With `CCCCCCCC[N+](C)(C)CC(=O)Nc1ccc(C(=O)/C=C/c2ccc(C)cc2)cc1.[Cl-]` the MIC was 8 µg/mL.

Tested on: Escherichia coli
Experiment: Antibacterial activity against drug-resistant NDM1 producing Escherichia coli clinical isolate SM-15-84 after 16 to 20 hrs by broth microdilution method
Format: functional
Conditions: not given
Summary of the method: (§2)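 CLSI broth microdilution in Mueller-Hinton broth. A 4-6 h culture was diluted to about 10⁶ CFU/mL and mixed 1:1 with compound dilutions prepared at 256 to 0.5 µg/mL from aqueous stocks. Plates were incubated at 37 °C for 16-20 h and read visually for MIC. Each concentration was run in duplicate, and the experiment was repeated at least twice. Vancomycin and meropenem were comparators.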
With `CCCCCCCC[N+](C)(C)CC(=O)Nc1ccc(C(=O)/C=C/c2ccc(C)cc2)cc1.[Cl-]` the MIC was 1 µg/mL.

Tested on: Staphylococcus aureus
Experiment: Antibacterial activity against Staphylococcus aureus ATCC 29213 after 16 to 20 hrs by broth microdilution method
Format: functional
Conditions: not given
Summary of the method: as §1
Work on `CCCCCCCC[N+](C)(C)CC(=O)Nc1ccc(C(=O)/C=C/c2ccc(C)cc2)cc1.[Cl-]` yielded an MIC of 1 µg/mL.

Tested on: Escherichia coli
Experiment: Antibacterial activity against drug-resistant NDM1 producing Escherichia coli clinical isolate EA-14-61 after 16 to 20 hrs by broth microdilution method
Format: functional
Conditions: not given
Summary of the method: as §2
With `CCCCCCCC[N+](C)(C)CC(=O)Nc1ccc(C(=O)/C=C/c2ccc(C)cc2)cc1.[Cl-]` the MIC was 4 µg/mL.

Tested on: Escherichia coli
Experiment: Antibacterial activity against drug-resistant NDM1 producing Escherichia coli clinical isolate Ecl-14-59 after 16 to 20 hrs by broth microdilution method
Format: functional
Conditions: not given
Summary of the method: as §2
Compound `CCCCCCCC[N+](C)(C)CC(=O)Nc1ccc(C(=O)/C=C/c2ccc(C)cc2)cc1.[Cl-]` has an MIC of 4 µg/mL.

Tested on: Staphylococcus aureus
Experiment: Antibacterial activity against methicillin-resistant Staphylococcus aureus clinical isolate 1-may after 16 to 20 hrs by broth microdilution method
Format: functional
Conditions: not given
Summary of the method: as §2
`CCCCCCCC[N+](C)(C)CC(=O)Nc1ccc(C(=O)/C=C/c2ccc(C)cc2)cc1.[Cl-]` showed an MIC of 1 µg/mL.

Tested on: Klebsiella pneumoniae
Experiment: Antibacterial activity against drug-resistant carbapenemase producing Klebsiella pneumoniae clinical isolate EC-13-23 after 16 to 20 hrs by broth microdilution method
Format: functional
Conditions: not given
Summary of the method: as §2
`CCCCCCCC[N+](C)(C)CC(=O)Nc1ccc(C(=O)/C=C/c2ccc(C)cc2)cc1.[Cl-]` showed an MIC of 4 µg/mL.

Tested on: Escherichia coli
Experiment: Antibacterial activity against drug-resistant NDM1 producing Escherichia coli clinical isolate Ecl-13-62 after 16 to 20 hrs by broth microdilution method
Format: functional
Conditions: not given
Summary of the method: as §2
In the case of `CCCCCCCC[N+](C)(C)CC(=O)Nc1ccc(C(=O)/C=C/c2ccc(C)cc2)cc1.[Cl-]`, the MIC is reported as 8 µg/mL.

Tested on: Staphylococcus aureus
Experiment: Antibacterial activity against methicillin-resistant Staphylococcus aureus clinical isolate 0831010 after 16 to 20 hrs by broth microdilution method
Format: functional
Conditions: not given
Summary of the method: as §2
`CCCCCCCC[N+](C)(C)CC(=O)Nc1ccc(C(=O)/C=C/c2ccc(C)cc2)cc1.[Cl-]` showed an MIC of 0.5 µg/mL.

Tested on: Klebsiella pneumoniae
Experiment: Antibacterial activity against drug-resistant carbapenemase producing Klebsiella pneumoniae clinical isolate KP-13-45 after 16 to 20 hrs by broth microdilution method
Format: functional
Conditions: not given
Summary of the method: as §2
In the case of `CCCCCCCC[N+](C)(C)CC(=O)Nc1ccc(C(=O)/C=C/c2ccc(C)cc2)cc1.[Cl-]`, the MIC is reported as 4 µg/mL.

Tested on: Escherichia coli
Experiment: Antibacterial activity against drug-resistant NDM1 producing Escherichia coli clinical isolate Ecl-14-56 after 16 to 20 hrs by broth microdilution method
Format: functional
Conditions: not given
Summary of the method: as §2
For `CCCCCCCC[N+](C)(C)CC(=O)Nc1ccc(C(=O)/C=C/c2ccc(C)cc2)cc1.[Cl-]`, the MIC was 4 µg/mL.

Tested on: Klebsiella pneumoniae
Experiment: Antibacterial activity against drug-resistant carbapenemase producing Klebsiella pneumoniae clinical isolate KP-14-4 after 16 to 20 hrs by broth microdilution method
Format: functional
Conditions: not given
Summary of the method: as §2
`CCCCCCCC[N+](C)(C)CC(=O)Nc1ccc(C(=O)/C=C/c2ccc(C)cc2)cc1.[Cl-]` gave an MIC of 4 µg/mL.

Tested on: not listed separately
Experiment: Hemolytic activity in sheep RBC after 1 hr
Format: ADME, cell-based, Ovis aries, Erythrocyte
Conditions: sheep red blood cells (erythrocytes)
Summary of the method: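 Sheep red blood cells (150 µL suspension) mixed with 50 µL of compound dilutions (5120-10 µg/mL), 1 h at 37 °C, then centrifuged. Supernatant read at 540 nm. Percent hemolysis calculated relative to RBC-only control (0%) and 0.1% Triton X-100 (100%).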
With `CCCCCCCC[N+](C)(C)CC(=O)Nc1ccc(C(=O)/C=C/c2ccc(C)cc2)cc1.[Cl-]` the HC50 at 1 h was 153 µg/mL.

Tested on: Staphylococcus aureus
Experiment: Induction of cytoplasmic membrane depolarization in Staphylococcus aureus ATCC 29213 at 10 to 20 ug/ml measured every 2 mins for 12 mins by DiSC35 dye-based fluorescence assay
Format: functional, organism-based
Conditions: not given
Summary of the method: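 Mid-log cells (~10⁸ CFU/mL) were suspended in PBS (S. aureus) or HEPES/glucose/KCl with EDTA (E. coli). They were preloaded with DiSC3(5) for 30 min (S. aureus) or 40 min (E. coli), and baseline fluorescence was read for 8 min. Compound was added to 20 µg/mL final, and fluorescence (ex 622/em 670 nm) was read every 2 min for 12 min. Water served as control.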
For `CCCCCCCC[N+](C)(C)CC(=O)Nc1ccc(C(=O)/C=C/c2ccc(C)cc2)cc1.[Cl-]`, the Activity was “Active”.

Tested on: Escherichia coli
Experiment: Antibacterial activity against Escherichia coli ATCC 25922 after 16 to 20 hrs by broth microdilution method
Format: functional
Conditions: not given
Summary of the method: as §1
Work on `CCCCCCCC[N+](C)(C)CC(=O)Nc1ccc(C(=O)/C=C/c2ccc(C)cc2)cc1.[Cl-]` yielded an MIC of 4 µg/mL.

Tested on: Escherichia coli
Experiment: Antibacterial activity against drug-resistant NDM1 producing Escherichia coli clinical isolate CF-15-61 after 16 to 20 hrs by broth microdilution method
Format: functional
Conditions: not given
Summary of the method: as §2
In the case of `CCCCCCCC[N+](C)(C)CC(=O)Nc1ccc(C(=O)/C=C/c2ccc(C)cc2)cc1.[Cl-]`, the MIC is reported as 4 µg/mL.

Tested on: Klebsiella pneumoniae
Experiment: Antibacterial activity against drug-resistant carbapenemase producing Klebsiella pneumoniae clinical isolate KP-14-2 after 16 to 20 hrs by broth microdilution method
Format: functional
Conditions: not given
Summary of the method: as §2
Work on `CCCCCCCC[N+](C)(C)CC(=O)Nc1ccc(C(=O)/C=C/c2ccc(C)cc2)cc1.[Cl-]` yielded an MIC of 16 µg/mL.

Tested on: Klebsiella pneumoniae
Experiment: Antibacterial activity against drug-resistant carbapenemase producing Klebsiella pneumoniae clinical isolate KP-13-54 after 16 to 20 hrs by broth microdilution method
Format: functional
Conditions: not given
Summary of the method: as §2
`CCCCCCCC[N+](C)(C)CC(=O)Nc1ccc(C(=O)/C=C/c2ccc(C)cc2)cc1.[Cl-]` gave an MIC of 8 µg/mL.

Tested on: Staphylococcus aureus
Experiment: Antibacterial activity against methicillin-resistant Staphylococcus aureus clinical isolate 20130911034sau after 16 to 20 hrs by broth microdilution method
Format: functional
Conditions: not given
Summary of the method: as §2
`CCCCCCCC[N+](C)(C)CC(=O)Nc1ccc(C(=O)/C=C/c2ccc(C)cc2)cc1.[Cl-]` showed an MIC of 0.5 µg/mL.

Tested on: Escherichia coli
Experiment: Antibacterial activity against drug-resistant NDM1 producing Escherichia coli clinical isolate KP-13-58 after 16 to 20 hrs by broth microdilution method
Format: functional
Conditions: not given
Summary of the method: as §2
`CCCCCCCC[N+](C)(C)CC(=O)Nc1ccc(C(=O)/C=C/c2ccc(C)cc2)cc1.[Cl-]` gave an MIC of 2 µg/mL.

Tested on: Escherichia coli
Experiment: Antibacterial activity against drug-resistant NDM1 producing Escherichia coli clinical isolate EC-14-54 after 16 to 20 hrs by broth microdilution method
Format: functional
Conditions: not given
Summary of the method: as §2
In the case of `CCCCCCCC[N+](C)(C)CC(=O)Nc1ccc(C(=O)/C=C/c2ccc(C)cc2)cc1.[Cl-]`, the MIC is reported as 8 µg/mL.
